What was measured:
Cynomolgus monkey [1] = experiment: In vivo inhibition of 11beta-HSD1 in non-fasting diet-induced obese cynomolgus monkey assessed as decrease in corticosterone excursion in plasma pretreated via oral gavage for 30 mins followed by DHC administration measured up to 60 mins by enzyme immunosorbent assay; format: functional; conditions: Macaca fascicularis
Procedure, shortened: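 Cynomolgus monkeys given test compound at a predetermined time before the experiment, chosen from its pharmacokinetics. Substrate DHC (rodent substrate, used in place of cortisone) given afterwards. Blood sampled at various times. Design otherwise similar to the mouse DHC challenge.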

Cynomolgus monkey [2] = experiment: Toxicity in cynomolgus monkey assessed as HPA axis activation by measuring increase in DHEA level at 10 mg/kg for 7 days; format: organism-based, Macaca fascicularis; conditions: in vivo, 168 h
Cynomolgus monkey [3] = experiment: Toxicity in cynomolgus monkey assessed as HPA axis activation by measuring increase in DHEAS level at 10 mg/kg for 7 days; format: organism-based, Macaca fascicularis; conditions: in vivo, 168 h
Cynomolgus monkey [4] = experiment: Toxicity in cynomolgus monkey assessed as HPA axis activation by measuring increase in cortisol level at 10 mg/kg for 7 days; format: organism-based, Macaca fascicularis; conditions: in vivo, 168 h
[5] = Metabolic stability in human liver microsomes assessed as UGT-mediated glucuronidation of compound by measuring half life in presence of UDPGA; format: ADME
Procedure, shortened: (§1)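 Liver microsomal glucuronidation incubations in the presence of UDPGA; parent half-life determined.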

[6] = Metabolic stability in mouse liver microsomes assessed as UGT-mediated glucuronidation of compound by measuring half life in presence of UDPGA; format: ADME; procedure, shortened: as §1
[7] = (§2) Metabolic stability in human liver microsomes assessed as parent compound remaining after 10 mins; format: ADME, microsome; conditions: liver microsomes, read-out: Stability
Procedure, shortened: (§3)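 Parent compound remaining after a 10 min incubation with human, mouse or rat liver microsomes.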

[8] = (§4) Metabolic stability in mouse liver microsomes assessed as parent compound remaining after 10 mins; format: ADME, microsome; conditions: liver microsomes, read-out: Stability; procedure, shortened: as §3
[9] = (§5) Metabolic stability in rat liver microsomes assessed as parent compound remaining after 10 mins; format: ADME, microsome; conditions: liver microsomes, read-out: Stability; procedure, shortened: as §3
[10] = biological target: T1, Nuclear receptor subfamily 1 group I member 2 (Homo sapiens, UniProt O75469); experiment: Activation of PXR (unknown origin); format: ADME
T1 sequence (O75469 whole entry): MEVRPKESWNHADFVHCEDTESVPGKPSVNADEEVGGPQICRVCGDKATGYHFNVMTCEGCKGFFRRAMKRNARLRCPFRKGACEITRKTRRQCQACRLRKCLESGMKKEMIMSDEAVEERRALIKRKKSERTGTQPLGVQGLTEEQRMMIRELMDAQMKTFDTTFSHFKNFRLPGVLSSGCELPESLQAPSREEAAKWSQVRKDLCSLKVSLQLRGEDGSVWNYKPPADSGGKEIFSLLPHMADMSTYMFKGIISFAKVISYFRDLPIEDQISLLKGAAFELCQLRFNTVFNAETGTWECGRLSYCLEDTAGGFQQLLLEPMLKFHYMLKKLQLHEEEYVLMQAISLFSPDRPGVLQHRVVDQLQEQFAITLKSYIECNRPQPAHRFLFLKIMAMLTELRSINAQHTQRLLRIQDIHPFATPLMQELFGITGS
Procedure, shortened: (§6)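 PXR transactivation assay; EC50 and maximal activation (Ymax, % of control) reported.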

[11] = biological target: 11-beta-hydroxysteroid dehydrogenase 1 (Mus musculus, UniProt P50172)
PXR = PXR (Homo sapiens, UniProt O75469); experiment: Activation of PXR (unknown origin) relative to control; format: ADME; procedure, shortened: as §6
Liver [12] = experiment: as §5; format: ADME, microsome; conditions: microsomes, 10 min; procedure, shortened: as §3
[13] = Inhibition of cynomolgus monkey 11beta-HSD1; parameters: species or system Macaca fascicularis
Liver [14] = experiment: as §2; format: ADME, microsome; conditions: microsomes, 10 min; procedure, shortened: as §3
Liver [15] = experiment: as §4; format: ADME, microsome; conditions: microsomes, 10 min; procedure, shortened: as §3
Mus musculus = experiment: In vivo inhibition of 11beta-HSD1 in po dosed non-fasting diet-induced obese mouse assessed as decrease in corticosterone excursion in plasma pretreated for 60 mins followed by DHC administration measured up to 120 mins by enzyme immunosorbent assay; format: functional
Procedure, shortened: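 Nonfasting diet-induced obese male mice, groups of n = 6 matched for body weight; tail bleed at −60 min, then oral vehicle (0.5% Methocel, 0.1% Tween 80 in water) or drug. At 60 min, bleed and oral DHC 10 mg/kg. Bleeds at 30, 60 and 120 min post-DHC. Plasma corticosterone measured by enzyme immunosorbent assay; drug levels in terminal bleed.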

11-beta-hydroxysteroid dehydrogenase 1, sequence (P50172 whole entry): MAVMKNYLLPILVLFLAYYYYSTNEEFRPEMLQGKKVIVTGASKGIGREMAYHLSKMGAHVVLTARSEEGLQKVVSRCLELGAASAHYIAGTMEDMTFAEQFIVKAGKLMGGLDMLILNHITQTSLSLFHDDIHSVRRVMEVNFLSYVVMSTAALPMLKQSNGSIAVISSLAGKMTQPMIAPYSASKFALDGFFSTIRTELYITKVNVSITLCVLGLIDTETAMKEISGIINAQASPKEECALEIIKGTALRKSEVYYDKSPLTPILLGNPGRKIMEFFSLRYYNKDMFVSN

remaining at 10 min [7] | remaining at 10 min [8] | remaining at 10 min [9] | Compound | further results
82 to 100% | 73 to 77% | 62 to 79% | NC(=O)C12CC3CC(C1)C(CC(=O)N1CC(O)C1)(c1ccc(F)cc1)C(C3)C2 (stereo unspecified) | EC50 [10]: > 50000 nM
38 to 69% | 13 to 38% | 5 to 9% | O=C(CC1(c2ccc(F)cc2)C2CC3CC1CC(F)(C3)C2)N1CC(O)C1 (stereo unspecified) | EC50 [10]: > 25000 nM
84% | 54% | 22% | Cc1cccc(C2(CC(=O)N3CC(O)C3)C3CC4CC2CC(C3)C4O)c1 (racemic) | –
86% | 58% | 92% | O=C(CC1(c2cccnc2)C2CC3CC1CC(C2)C3O)N1CC(O)C1 (racemic) | –
57% | 71% | 0% | O=C(CC1(c2ccc(C(F)(F)F)cc2)C2CC3CC1CC(C2)C3O)N1CC(O)C1 (racemic) | –
41% | 17% | 23% | CC1(O)C2CC3CC(C2)C(CC(=O)N2CC(O)C2)(c2ccc(F)cc2)C1C3 (racemic) | EC50 [10]: > 50000 nM
75% | 72% | 26% | Cc1ccc(C2(CC(=O)N3CC(O)C3)C3CC4CC2CC(C3)C4O)cc1 (racemic) | –
81% | 73% | 58% | O=C(CC1(c2ccc(Cl)cc2)C2CC3CC1CC(C2)C3O)N1CC(O)C1 (racemic) | –
100% | 100% | 98% | CS(=O)(=O)c1ccc(C2(CC(=O)N3CC(O)C3)C3CC4CC2CC(C3)C4O)cc1 (racemic) | –
25% | 11% | 2% | O=C(CC1(c2ccc(F)cc2)C2CC3CC(C2)CC1(O)C3)N1CC(O)C1 (racemic) | EC50 [10]: > 50000 nM
98% | 71% | 70% | COc1ccc(C2(CC(=O)N3CC(O)C3)C3CC4CC2CC(C3)C4O)cc1 (racemic) | –
100% | 87% | 95% | N#Cc1ccc(C2(CC(=O)N3CC(O)C3)C3CC4CC2CC(C3)C4O)cc1 (racemic) | –

Continued, compound first:

Compound | remaining at 10 min [7] | remaining at 10 min [8] | remaining at 10 min [9] | further results
O=C(O)CC1(c2ccc(F)cc2)C2CC3CC(C2)CC1C3 (stereo unspecified) | – | – | – | ED50 (Cynomolgus monkey [1]): 0.3 mg/kg; Activity (Cynomolgus monkey [2]): Toxic; Activity (Cynomolgus monkey [3]): Toxic; Activity (Cynomolgus monkey [4]): Toxic
Fc1ccc(C2(Cc3nnn[nH]3)C3CC4CC(C3)CC2C4)cc1 (stereo unspecified) | – | – | – | half-life [5]: > 2 h; half-life [6]: > 1 h
N#CC12CC3CC(C1)C(CC(=O)N1CC(O)C1)(c1ccc(F)cc1)C(C3)C2 (stereo unspecified) | 62% | 42% | 46% | EC50 [10]: > 50000 nM
O=C(CC1(c2ccc(F)cc2)C2CC3CC(C2)CC1C3)N1CC[C@@H]1CO (stereo partly specified) | – | – | – | IC50 [11]: 12 nM
O=C(CC1(c2ccc(F)cc2)C2CC3CC(C2)CC1C3)N1CC(O)C1 (stereo unspecified) | – | – | – | EC50 [10]: 6700 nM; Emax (PXR): 37%
O=C(CC1(c2ccc(F)cc2)C2CC3CC(C2)CC1C3)N1CC[C@H]1CO (stereo partly specified) | – | – | – | IC50 [11]: 1850 nM
NC(=O)CC1(c2ccc(F)cc2)C2CC3CC(C2)CC1C3 (stereo unspecified) | – | – | – | half-life [5]: > 2 h; half-life [6]: > 2 h
COC12CC3CC(C1)C(CC(=O)N1CC(O)C1)(c1ccc(F)cc1)C(C3)C2 (stereo unspecified) | 27 to 72% | 17 to 55% | 6 to 14% | EC50 [10]: > 50000 nM
O=C(CC1(c2ccc(F)cc2)C2CC3CC1CC(O)(C3)C2)N1CC(O)C1 (stereo unspecified) | 100% | 80 to 100% | 82 to 85% | EC50 [10]: > 50000 nM
NC(=O)C1C2CC3CC1CC(C2)C3(CC(=O)N1CC(O)C1)c1ccc(F)cc1 (racemic) | 100% | 99% | 92% | –
O=C(CC1(C2CCCCC2)C2CC3CC1CC(C2)C3O)N1CC(O)C1 (racemic) | 100% | 24% | 14% | –
O=C(CC1(c2ccc(F)cc2)C2CC3CC1CC(C2)C3O)N1CC(O)C1 (racemic) | 95% | 92% | – | IC50 [11]: 43 nM; Stability (Liver [12]): 88%; EC50 [10]: > 50000 nM; Emax (PXR): 4%
O=C(CC1(c2ccncc2)C2CC3CC1CC(C2)C3O)N1CC(O)C1 (racemic) | 92% | 94% | 100% | –
N#CC1C2CC3CC1CC(C2)C3(CC(=O)N1CC(O)C1)c1ccc(F)cc1 (racemic) | 53% | 47% | 27% | –
O=C(CC1(c2ccccn2)C2CC3CC1CC(C2)C3O)N1CC(O)C1 (racemic) | 100% | 93% | 90% | –
Cc1ccccc1C1(CC(=O)N2CC(O)C2)C2CC3CC1CC(C2)C3O (racemic) | 62% | 77% | 25% | –
CC1(O)C2CC3CC1CC(C2)C3(CC(=O)N1CC(O)C1)c1ccc(F)cc1 (racemic) | 84% | 66% | 47% | –
O=C(CC1(c2cccc(Cl)c2)C2CC3CC1CC(C2)C3O)N1CC(O)C1 (racemic) | 85% | 66% | 37% | –
O=C(CC1(Cc2ccccc2)C2CC3CC1CC(C2)C3O)N1CC(O)C1 (racemic) | 63% | 33% | 3% | –
O=C(CC1(c2ccc(-c3ccncc3)cc2)C2CC3CC1CC(C2)C3O)N1CC(O)C1 (racemic) | 28% | 42% | 53% | –
O=C(CC1(c2ccc(-c3ccc(F)cc3)cc2)C2CC3CC1CC(C2)C3O)N1CC(O)C1 (racemic) | 39% | 10% | 5% | –
O=C(CC1(c2ccccc2)C2CC3CC1CC(C2)C3O)N1CC(O)C1 (racemic) [BMS-816336] | 88% | 82% | – | IC50 [11]: 68 nM; Stability (Liver [12]): 72%
O=C(CC1(c2ccc(F)cc2)C2CC3CC1CC(C2)C3O)N1CC(O)C1 (single isomer, unassigned; enantiomer 2) | – | – | – | IC50 [13]: 6.9 nM; Stability (Liver [14]): 90%; Stability (Liver [15]): 82%; Stability (Liver [12]): 75%
O=C(CC1(c2ccc(F)cc2)C2CC3CC1CC(C2)C3O)N1CC(O)C1 (stereo in doubt) | – | – | – | IC50 [11]: 150 nM; IC50 [13]: 24.8 nM; Stability (Liver [14]): 85%; Stability (Liver [15]): 78%; Stability (Liver [12]): 58%
O=C(CC1(c2ccccc2)C2CC3CC1CC(C2)C3O)N1CC(O)C1 (stereo in doubt; form 1) | – | – | – | IC50 [13]: 16 nM; Stability (Liver [14]): 89%; Stability (Liver [15]): 65%; Stability (Liver [12]): 36%
O=C(CC1(c2ccccc2)C2CC3CC1CC(C2)C3O)N1CC(O)C1 (stereo in doubt; form 2) | – | – | – | inhibition (Mus musculus): Dose-dependent effect

Source: ChEMBL document CHEMBL4014336 (J Med Chem, 2017)
